Measurements: ChEMBL document CHEMBL3400137, “Glycyrrhizic acid derivatives as influenza A/H1N1 virus inhibitors” (Bioorg Med Chem Lett, 2015)

Tests used:
[1] = Antiviral activity against influenza A virus (A/California/07/09(H1N1)) pdm09 infected in MDCK cells assessed as decrease in virus titer by hemagglutination assay in presence of 1% suspension of chicken erythrocytes; assay type: functional, Influenza A virus (A/California/07/2009(H1N1)); conditions: read-out: CD50 (the source's name)
How it was run: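 MDCK cells were pre-treated for 1 h at 37 °C with serial twofold compound dilutions in MEM containing 2 mM arginine, 2 mM glutamine and 2 μg/mL trypsin, then infected. Untreated infected cells served as control. Virus yield in the supernatant was read by end-point dilution hemagglutination. ED50 was the concentration giving a two-fold drop in virus production versus control. Values are means.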

[2] = Selectivity index, CTD50 for MDCK cells to EC50 for influenza A virus (A/California/07/09(H1N1)) pdm09 infected in MDCK cells; assay type: toxicity, cell-based; conditions: dog; for selectivity ratio: read-out: Selectivity Index; for Selectivity Index: mdck
MDCK = assay: Cytotoxicity against MDCK cells assessed as reduction in cell viability after 48 hrs by MTT assay; assay type: cell-based, Canis lupus familiaris
How it was run: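 Compounds were taken from 5 mg/mL DMSO stocks and diluted twofold in MEM. They were applied to washed, serum-free MDCK monolayers (grown in MEM with 5% fetal calf serum) for 48 h at 37 °C. Cells were then PBS-washed and given 0.5 mg/mL MTT for 60 min at 37 °C in 5% CO2. Formazan was dissolved in DMSO and read at 535 nm. CTD50 was estimated from these readings. Values are means.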

| Structure (SMILES) | CC50 ([1]; Influenza A virus, pdm09, MDCK) | selectivity ratio [2] | CC50 [1] | Selectivity Index [2] | EC50 (MDCK) |
| --- | --- | --- | --- | --- | --- |
| COC(=O)[C@@]1(C)CC[C@]2(C)CC[C@]3(C)C(=CC(=O)[C@@H]4[C@@]5(C)CC[C@H](O[C@@H]6O[C@H](CO)[C@@H](O)[C@H](O)[C@H]6O[C@@H]6O[C@H](CO)[C@@H](O)[C@H](O)[C@H]6O)C(C)(C)[C@@H]5CC[C@]43C)[C@@H]2C1 | 371 µM | 5 | – | – | – |
| CC1(C)[C@@H](O[C@@H]2O[C@H](C(=O)N[C@@H](CSCc3ccccc3)C(=O)O)[C@@H](O)[C@H](O)[C@H]2O[C@@H]2O[C@H](C(=O)N[C@@H](CSCc3ccccc3)C(=O)O)[C@@H](O)[C@H](O)[C@H]2O)CC[C@]2(C)[C@H]3C(=O)C=C4[C@@H]5C[C@@](C)(C(=O)O)CC[C@]5(C)CC[C@@]4(C)[C@]3(C)CC[C@@H]12 | 248 µM | 71 | – | – | – |
| COC(=O)[C@H](Cc1ccc(O)cc1)NC(=O)[C@H]1O[C@@H](O[C@H]2[C@H](O[C@H]3CC[C@]4(C)[C@H]5C(=O)C=C6[C@@H]7C[C@@](C)(C(=O)O)CC[C@]7(C)CC[C@@]6(C)[C@]5(C)CC[C@H]4C3(C)C)O[C@H](C(=O)N[C@@H](Cc3ccc(O)cc3)C(=O)OC)[C@@H](O)[C@@H]2O)[C@H](O)[C@@H](O)[C@@H]1O | 255 µM | 38 | – | – | – |
| CC(N)C12CC3CC(CC(C3)C1)C2 (stereo not drawn) [RIMANTADINE] | 334 µM | 5 | – | – | – |
| COC(=O)C[C@H](NC(=O)[C@H]1O[C@@H](O[C@H]2[C@H](O[C@H]3CC[C@]4(C)[C@H]5C(=O)C=C6[C@H]7C[C@@](C)(C(=O)O)CC[C@]7(C)CC[C@@]6(C)[C@]5(C)CC[C@H]4C3(C)C)O[C@H](C(=O)N[C@@H](CC(=O)OC)C(=O)O)[C@@H](O)[C@@H]2O)[C@H](O)[C@@H](O)[C@@H]1O)C(=O)O | 58.3 µM | 12 | – | – | – |
| CC1(C)[C@@H](O[C@@H]2O[C@H](C(=O)N[C@@H](CCCCNC(=O)OCc3ccccc3)C(=O)O)[C@@H](O)[C@H](O)[C@H]2O[C@@H]2O[C@H](C(=O)N[C@@H](CCCCNC(=O)OCc3ccccc3)C(=O)O)[C@@H](O)[C@H](O)[C@H]2O)CC[C@]2(C)[C@H]3C(=O)C=C4[C@@H]5C[C@@](C)(C(=O)O)CC[C@]5(C)CC[C@@]4(C)[C@]3(C)CC[C@@H]12 | 155 µM | 3 | – | – | – |
| COC(=O)C[C@H](NC(=O)[C@H]1O[C@@H](O[C@H]2[C@H](O[C@H]3CC[C@]4(C)[C@H]5C(=O)C=C6[C@H]7C[C@@](C)(C(=O)O)CC[C@]7(C)CC[C@@]6(C)[C@]5(C)CC[C@H]4C3(C)C)O[C@H](C(=O)N[C@@H](CC(=O)OC)C(=O)OC)[C@@H](O)[C@@H]2O)[C@H](O)[C@@H](O)[C@@H]1O)C(=O)OC | 38 µM | 4 | – | – | – |
| CC1(C)[C@@H](OC2O[C@H](C(=O)O)[C@@H](O)[C@H](O)[C@H]2O[C@@H]2O[C@H](C(=O)O)[C@@H](O)[C@H](O)[C@H]2O)CC[C@]2(C)[C@H]3C(=O)C=C4C5C[C@@](C)(C(=O)O)CC[C@]5(C)CC[C@@]4(C)[C@]3(C)CC[C@@H]12 (single isomer, unassigned) [GLYCYRRHIZIN] | – | – | 47.5 µM | 3 | 15.2 µM |
| COC(=O)[C@@H](NC(=O)[C@H]1O[C@@H](O[C@H]2[C@H](O[C@H]3CC[C@]4(C)[C@H]5C(=O)C=C6[C@@H]7C[C@@](C)(C(=O)O)CC[C@]7(C)CC[C@@]6(C)[C@]5(C)CC[C@H]4C3(C)C)O[C@H](C(=O)N[C@H](C(=O)OC)C(C)C)[C@@H](O)[C@@H]2O)[C@H](O)[C@@H](O)[C@@H]1O)C(C)C | 29.1 µM | 5 | – | – | – |
| CC1(C)[C@@H](O[C@@H]2O[C@H](C(=O)O)[C@@H](O)[C@H](O)[C@H]2O[C@@H]2O[C@H](C(=O)O)[C@@H](O)[C@H](O)[C@H]2O)CC[C@]2(C)C3=CC=C4[C@@H]5C[C@@](C)(C(=O)O)CC[C@]5(C)CC[C@@]4(C)[C@]3(C)CC[C@@H]12 | 21.4 µM | 10 | – | – | – |
| CC1(C)[C@@H](O[C@H]2O[C@H](C(=O)O)[C@@H](O)[C@H](O)[C@H]2O[C@@H]2O[C@H](C(=O)O)[C@@H](O)[C@H](O)[C@H]2O)CC[C@]2(C)[C@H]3C(=O)C=C4[C@@H]5C[C@@](C)(C(=O)O)CC[C@]5(C)CC[C@@]4(C)[C@]3(C)CC[C@@H]12 [GLYCYRRHIZIN] | – | – | 365 µM | 1 | 365 µM |
| CC[C@H](C)[C@H](NC(=O)[C@H]1O[C@@H](O[C@H]2[C@H](O[C@H]3CC[C@]4(C)[C@H]5C(=O)C=C6[C@@H]7C[C@@](C)(C(=O)N[C@H](C(=O)OC)[C@@H](C)CC)CC[C@]7(C)CC[C@@]6(C)[C@]5(C)CC[C@H]4C3(C)C)O[C@H](C(=O)N[C@H](C(=O)OC)[C@@H](C)CC)[C@@H](O)[C@@H]2O)[C@H](O)[C@@H](O)[C@@H]1O)C(=O)OC | 16.4 µM | 6 | – | – | – |
| COC(=O)[C@H](Cc1ccccc1)NC(=O)[C@H]1O[C@@H](O[C@H]2[C@H](O[C@H]3CC[C@]4(C)[C@H]5C(=O)C=C6[C@@H]7C[C@@](C)(C(=O)O)CC[C@]7(C)CC[C@@]6(C)[C@]5(C)CC[C@H]4C3(C)C)O[C@H](C(=O)N[C@@H](Cc3ccccc3)C(=O)OC)[C@@H](O)[C@@H]2O)[C@H](O)[C@@H](O)[C@@H]1O | 262 µM | 61 | – | – | – |
| COC(=O)[C@H](Cc1ccccc1)NC(=O)[C@H]1O[C@@H](O[C@H]2[C@H](O[C@H]3CC[C@]4(C)[C@H]5C(=O)C=C6[C@@H]7C[C@@](C)(C(=O)N[C@@H](Cc8ccccc8)C(=O)OC)CC[C@]7(C)CC[C@@]6(C)[C@]5(C)CC[C@H]4C3(C)C)O[C@H](C(=O)N[C@@H](Cc3ccccc3)C(=O)OC)[C@@H](O)[C@@H]2O)[C@H](O)[C@@H](O)[C@@H]1O | 133 µM | 28 | – | – | – |
| COC(=O)[C@H](Cc1c[nH]cn1)NC(=O)[C@H]1O[C@@H](O[C@H]2[C@H](O[C@H]3CC[C@]4(C)[C@H]5C(=O)C=C6[C@@H]7C[C@@](C)(C(=O)O)CC[C@]7(C)CC[C@@]6(C)[C@]5(C)CC[C@H]4C3(C)C)O[C@H](C(=O)N[C@@H](Cc3c[nH]cn3)C(=O)OC)[C@@H](O)[C@@H]2O)[C@H](O)[C@@H](O)[C@@H]1O | 298 µM | 15 | – | – | – |
| COC(=O)[C@H](Cc1ccc(O)cc1)NC(=O)[C@H]1O[C@@H](O[C@H]2[C@H](O[C@H]3CC[C@]4(C)[C@H]5C(=O)C=C6[C@@H]7C[C@@](C)(C(=O)N[C@@H](Cc8ccc(O)cc8)C(=O)OC)CC[C@]7(C)CC[C@@]6(C)[C@]5(C)CC[C@H]4C3(C)C)O[C@H](C(=O)N[C@@H](Cc3ccc(O)cc3)C(=O)OC)[C@@H](O)[C@@H]2O)[C@H](O)[C@@H](O)[C@@H]1O | 160 µM | 18 | – | – | – |
| CC1(C)[C@@H](O[C@@H]2O[C@H](C(=O)N[C@@H]3O[C@H](CO)[C@@H](O)[C@H](O)[C@H]3O)[C@@H](O)[C@H](O)[C@H]2O[C@@H]2O[C@H](C(=O)N[C@@H]3O[C@H](CO)[C@@H](O)[C@H](O)[C@H]3O)[C@@H](O)[C@H](O)[C@H]2O)CC[C@]2(C)[C@H]3C(=O)C=C4[C@@H]5C[C@@](C)(C(=O)O)CC[C@]5(C)CC[C@@]4(C)[C@]3(C)CC[C@@H]12 | 259 µM | 36 | – | – | – |
| COC(=O)C[C@H](NC(=O)[C@H]1O[C@@H](O[C@H]2[C@H](O[C@H]3CC[C@]4(C)[C@H]5C(=O)C=C6[C@@H]7C[C@@](C)(C(=O)O)CC[C@]7(C)CC[C@@]6(C)[C@]5(C)CC[C@H]4C3(C)C)O[C@H](C(=O)N[C@@H](CC(=O)OC)C(=O)OC)[C@@H](O)[C@@H]2O)[C@H](O)[C@@H](O)[C@@H]1O)C(=O)OC | 37.3 µM | 1 | – | – | – |
